Bioassay records as filed in PubChem BioAssay.
Runt-SMMHC FRET = inhibitors of human RUNX1 Runt domain binding to CBFb-SMMHC; Cerulean-Runt/Venus-CBFb-SMMHC FRET ratio 530/480, 1 h; 220,000 compounds, 0.74% hits; inhibition, % at 20 µM;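 active = mean inhibition across duplicate retests at 20 µM reaching about 50%, limit read from the data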;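 also: inhibitors lower the FRET ratio by blocking Runt binding to CBFb-SMMHC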
Hck Nef HTS = inhibitors of human Hck kinase activated by Nef; P08631; Recombinant Hck-YEEI plus Nef, Z-Lyte FRET kinase assay; inhibition, % at 20 µM; 220,000 compounds, 0.68% hits; AID 463187;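 active = Hck-Nef kinase inhibition above about 50%, limit read from the data; inactive = inhibition below that limit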
Target sequence (P08631 whole entry, looked up): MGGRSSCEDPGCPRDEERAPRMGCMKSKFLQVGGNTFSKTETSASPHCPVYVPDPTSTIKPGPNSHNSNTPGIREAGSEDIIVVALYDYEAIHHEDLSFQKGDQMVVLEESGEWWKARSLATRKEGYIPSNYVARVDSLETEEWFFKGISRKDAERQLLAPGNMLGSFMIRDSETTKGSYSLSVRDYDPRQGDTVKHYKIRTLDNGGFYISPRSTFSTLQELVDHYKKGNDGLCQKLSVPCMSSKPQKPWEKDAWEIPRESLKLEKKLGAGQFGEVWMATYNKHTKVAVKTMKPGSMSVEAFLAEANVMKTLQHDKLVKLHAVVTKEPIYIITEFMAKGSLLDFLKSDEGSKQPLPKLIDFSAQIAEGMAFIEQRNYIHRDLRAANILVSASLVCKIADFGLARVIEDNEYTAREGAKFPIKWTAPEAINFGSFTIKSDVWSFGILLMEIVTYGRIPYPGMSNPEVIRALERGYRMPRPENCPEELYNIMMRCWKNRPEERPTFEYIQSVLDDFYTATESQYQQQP
RanGTP-Impb inh = inhibitors of RanGTP-importin-beta interaction, primary screen, biochemical, FRET, CFP-Ran, YFP-importin-beta, homogeneous; cell-free CFP-Ran/YFP-importin-beta FRET ratio; inhibition, % (no concentration beside the values); 300,000 compounds, 1.1% hits; AID 2216;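 active = more than half of the replicate wells show a fall in the fluorescence ratio signal beyond about 16%, limit read from the data, passing the limit was not always enough; inconclusive = exactly half of the replicate wells pass the set limit; inactive = fewer than half of replicates pass the limit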
PfM18AAP inh-1 = PfM18AAP enzyme inhibition; recombinant PfM18AAP, H-Glu-NHMec fluorogenic cleavage; inhibition, % at 7.35 µM; 290,000 compounds, 1.2% hits; AID 1822;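 active = inhibition above the campaign mean inhibition over all tested compounds plus 3 SD, cut at about 28% in these data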
Runt-CBFb FRET = Runt domain-CBFb interaction inhibition; Q01196+Q13951; Cerulean-Runt/Venus-CBFb FRET ratio 530/480, 1 h; inhibition, % at 20 µM; 220,000 compounds, 0.46% hits;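 active = inhibition over about 50% at 20 µM in the single-dose screen, limit read from the data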
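Assay system: Cerulean-Runt domain / Medium: Tris 50 mM pH 7.5, KCl, K2SO4, 0.01% BSA / Timing: protein complex preformed 1 h, compound exposure 1 h, room temperature, dark / Measured by: FRET, excitation 422 nm, emission at 530 and 480 nm / Evaluation: loss of energy transfer signal / Control set: 5 µM unlabeled CBFb as full-inhibition high control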
RBBP9 inhibitor = blocks human serine hydrolase RBBP9; inhibition, % at 7.94 µM; 220,000 compounds, 0.2% hits; recombinant RBBP9, FP-Rh probe fluorescence polarization;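 active = inhibition above the campaign mean of all tested compounds plus 3 SD, cut at about 14% in these data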
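Test system: recombinant human RBBP9. Quantity: 2.5 µM RBBP9 dispensing solution, before mixing. Detection: FP readout at 525/598 nm. Reagent: Serine-hydrolase probe FP-Rh, 375 nM pre-mixing. Measure: % inhibition. Control set: DMSO-treated enzyme wells and wells lacking RBBP9. Buffer or medium: Tris-NaCl-Pluronic buffer, pH 8.0. Times: preincubation 30 min plus labeling 45 min at 25 °C.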
PfM18AAP inh-2 = PfM18AAP inhibition, confirmation; shares compounds with PfM18AAP inh-1; recombinant PfM18AAP, H-Glu-NHMec fluorogenic cleavage; 2,400 compounds, 28% hits; inhibition, % at 7.35 µM;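 active = mean inhibition over replicate wells above the hit cutoff set for the earlier primary screen, cut at about 29% in these data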
CTSL1 confirm = counter-screen for PFM18AAP inhibitors: confirmation of human cathepsin L inhibitors. 2,400 tested, under 10 active. inhibition, % at 5.96 µM. purified cathepsin L1, Z-Leu-Arg-MCA fluorescence. shares compounds with PfM18AAP inh-1. AID 2178;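 active = average inhibition across replicates above the hit cutoff set in the earlier primary screen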
Large screens that a line does not name were inactive (follow-up assays come after a bar, where shown). Most compounds without a hit are left out; they make up all but 2.9% or so of the library.

CCCCn1c(=O)c2ccccc2n2c(=S)[nH]nc12	RanGTP-Impb inh inconclusive, PfM18AAP inh-1 32.0 (no result: Runt-SMMHC FRET, Hck Nef HTS, Runt-CBFb FRET, RBBP9 inhibitor) | PfM18AAP inh-2 inactive | CTSL1 confirm inactive
CCOC(=O)c1sc(N/N=C/c2ccccc2)nc1C	none
O=C(O)C1CC=CCC1C(=O)Nc1ccccc1 (stereo unspecified)	none
CCN(CC)S(=O)(=O)c1ccc(NN)nc1	PfM18AAP inh-1 44.6 | PfM18AAP inh-2 41.2 | CTSL1 confirm inactive
COc1ccccc1N1CCN(C(=O)c2ccc3nc[nH]c3c2)CC1	none
CCOC(=O)CNc1c(-c2ccc(F)cc2)nc2cnccn12	none
NS(=O)(=O)c1ccc(N/N=C/c2ccccc2C(=O)O)c([N+](=O)[O-])c1	none
COc1ccccc1N1CCN(C2CCCN(C(=O)CCC(C)=O)C2)CC1 (stereo unspecified)	none (no result: Runt-SMMHC FRET, Hck Nef HTS, Runt-CBFb FRET, RBBP9 inhibitor)
COc1ccc(N2C(=NC(=O)C3CCCCC3)SC3CS(=O)(=O)CC32)c(OC)c1 (stereo unspecified)	none (no result: Runt-SMMHC FRET, Hck Nef HTS, Runt-CBFb FRET, RBBP9 inhibitor)
O=C(NNc1cc(C(F)(F)F)ccc1Cl)c1ccc(=O)[nH]c1	PfM18AAP inh-1 44.4 (no result: Runt-SMMHC FRET, Hck Nef HTS, Runt-CBFb FRET, RBBP9 inhibitor) | PfM18AAP inh-2 inactive | CTSL1 confirm inactive
CCc1nccn1S(=O)(=O)c1ccccc1[N+](=O)[O-]	none (no result: Runt-SMMHC FRET, Hck Nef HTS, Runt-CBFb FRET, RBBP9 inhibitor)
COc1cccc(-c2c(C(=O)N/N=C/c3ccco3)nnn2-c2nonc2N)c1	none (no result: Runt-SMMHC FRET, Hck Nef HTS, Runt-CBFb FRET, RBBP9 inhibitor)
CCCn1nc(NS(=O)(=O)c2cccc3nonc23)c2cc3ccccc3nc21	none (no result: Runt-SMMHC FRET, Hck Nef HTS, Runt-CBFb FRET, RBBP9 inhibitor)
N#CNC(=Nc1ccc(Cl)cc1)Oc1ccccc1	none
CC(=O)NC1=NC(=O)/C(=C/c2cc(C)n(-c3cccc(C(=O)O)c3)c2C)S1	PfM18AAP inh-1 33 | PfM18AAP inh-2 inactive | CTSL1 confirm inactive
O=c1c2ccccc2n2c(=S)[nH]nc2n1-c1ccccc1	PfM18AAP inh-1 44.8 (no result: Runt-SMMHC FRET, Hck Nef HTS, Runt-CBFb FRET, RBBP9 inhibitor) | PfM18AAP inh-2 inactive | CTSL1 confirm inactive
CCN(CC(=O)Nc1c(F)cccc1F)C(=O)C1CC1C (stereo unspecified)	none (no result: Runt-SMMHC FRET, Hck Nef HTS, PfM18AAP inh-1, Runt-CBFb FRET, RBBP9 inhibitor)
CC1CCCC(C)N1/N=C/c1ccc(O)c(O)c1 (stereo unspecified)	PfM18AAP inh-1 64.1 (no result: Runt-SMMHC FRET, Hck Nef HTS, Runt-CBFb FRET, RBBP9 inhibitor) | PfM18AAP inh-2 46.4 | CTSL1 confirm inactive
Cc1ccc(NC(=O)C2CC(=O)N(c3ccc4c5c(cccc35)CC4)C2)cc1 (stereo unspecified)	none
Cc1cc(=O)oc2c(C)c(OC(C)C(=O)Nc3ccc(N4CCC(C)CC4)cc3)ccc12 (stereo unspecified)	none (no result: Runt-SMMHC FRET, Hck Nef HTS, Runt-CBFb FRET, RBBP9 inhibitor)
Brc1ccc(-c2ccc(/C=N/Nc3nncc(-c4ccccc4)n3)o2)cc1	none
CN1CCc2c(sc3c2c(=O)n(-c2ccccc2)c2n[nH]c(=S)n32)C1	PfM18AAP inh-1 37.8 | PfM18AAP inh-2 inactive | CTSL1 confirm inactive
CCCCNC(=O)c1oc2ccc(S(=O)(=O)N3CCCC3)cc2c1C	none (no result: Runt-SMMHC FRET, Hck Nef HTS, Runt-CBFb FRET, RBBP9 inhibitor)
NNC(=S)Nc1cc(S(=O)(=O)N2CCOCC2)ccc1N1CCOCC1	PfM18AAP inh-1 39.7 | PfM18AAP inh-2 inactive | CTSL1 confirm inactive
COc1ccc(-c2cc3ccccc3oc2=O)cc1NC(=O)c1ccc([N+](=O)[O-])o1	none
Cc1ccccc1C(=O)NC(CC(C)C)C(=O)N1CCN(c2ccccc2)CC1 (stereo unspecified)	none (no result: Runt-SMMHC FRET, Hck Nef HTS, Runt-CBFb FRET, RBBP9 inhibitor)
Fc1ccc(COc2ccccc2C(=S)N2CCCC2)cc1	none
O=C(Nn1cnnc1)c1ccccc1CCc1ccccc1	PfM18AAP inh-1 42 | PfM18AAP inh-2 35 | CTSL1 confirm inactive
O=C(Nn1cnnc1)c1ccccc1-c1ccccc1	PfM18AAP inh-1 56 | PfM18AAP inh-2 64 | CTSL1 confirm inactive
N#Cc1c(SCC(=O)Nc2nncs2)sc2c(O)cc(=O)[nH]c12	PfM18AAP inh-1 53 (no result: Runt-SMMHC FRET, Hck Nef HTS, Runt-CBFb FRET, RBBP9 inhibitor) | PfM18AAP inh-2 29 | CTSL1 confirm inactive
CC(=O)c1ccc(N2CCN(c3ccc(C(N)=O)cc3[N+](=O)[O-])CC2)cc1	RanGTP-Impb inh inconclusive
O=c1c(-c2ccc([N+](=O)[O-])cc2)coc2c(O)c(O)ccc12	PfM18AAP inh-1 45.4 | PfM18AAP inh-2 inactive | CTSL1 confirm inactive
COc1ccc(/C=C(\C#N)C(=O)Nc2cc(S(=O)(=O)N3CCOCC3)ccc2N2CCCC2)cc1	PfM18AAP inh-1 40.0 | PfM18AAP inh-2 inactive | CTSL1 confirm inactive
Cc1c(-c2ccccc2)sc(N)c1C(=O)N1CCOCC1	PfM18AAP inh-1 36 | PfM18AAP inh-2 inactive | CTSL1 confirm inactive
